Hits are enriched below; roughly 2% of the tested compounds scored in any of these assays.
Lipid droplet = hepatic lipid droplet formation modulation | AID 1656 | AML12 mouse hepatocytes, oleate lipid droplets, BODIPY imaging | hit rate 0.4% among 240,000 | inhibition, % at 6.5 µM;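 active means lipid droplet intensity inhibited by at least 50%, with more than 500 cells counted; inconclusive means wells with under 300 cells, treated as cytotoxic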
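System: AML12 hepatocytes (mouse). Probe or stimulus: oleic acid at 100 µM to induce lipid droplet formation. Times: overnight treatment with compound plus oleate. Detection: Image-based BODIPY and DAPI two-channel analysis. Evaluation: percent inhibition of filter-corrected integrated lipid droplet intensity per well.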
Arr AP2 block = human beta-arrestin and AP2 interaction inhibition; FITC-arrestin peptide / GST-AP2 beads, flow cytometry; AP2 beta2 appendage carries R879A mutation; hit rate 0.31% among 340,000; inhibition, % at 10 µM; AID 504490;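 active means inhibition above a set limit, near 3 SD of compounds lacking own fluorescence, cut at about 54% in these data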;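 further: plate controls were DMSO wells for no effect and 5 µM unlabelled arrestin peptide for full effect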
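Assay system: GST-AP2 R879A bound to glutathione beads, E. coli-expressed; Medium: PBS with 0.05% Tween 20 and 0.1% BSA; Also added: fluorescein-tagged arrestin peptide at 50 nM final; Timing: 12 min plus 1 h, RT; Measured by: flow cytometry, FL1 (488/535 nm); Evaluation: percent drop in bead-associated FITC signal.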
H9c2 TAG inh = inhibitors of triacylglycerol accumulation; H9c2 cells, Nile Red lipid (TAG) fluorescence; cells loaded with 200 µM oleic acid; inhibition, % at 12.5 µM; hit rate 0.66% among 230,000; AID 651582;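 active means pattern-corrected inhibition of lipid staining of at least 50% with the nuclear-stain viability signal not falling by more than 50%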;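 further: 0% = DMSO wells and 100% = triacsin C control wells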
B2AR ag = agonists of human beta-2 adrenergic receptor inducing internalization; P07550; Am2.2-beta2AR cells, FAP receptor internalization, flow cytometry; response, % (test concentration not listed); hit rate 0.43% among 340,000;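 active means response above a set limit, near 3 SD of response in nonfluorescent compounds, cut at about 42% in these data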
GRK2 inh = human GRK2 inhibition via aptamer displacement. P25098. bead flow cytometry, FAM-aptamer displacement from GRK2. inhibition of aptamer binding, % at 10 µM. hit rate 0.59% among 330,000. AID 488847;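 active means inhibition of aptamer binding above 40%, roughly 3 SD of noise, on plates passing a quality check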;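 further: median bead fluorescence of bound FAM aptamer so fluorescent compounds give negative values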
Target sequence (P25098 whole entry, looked up): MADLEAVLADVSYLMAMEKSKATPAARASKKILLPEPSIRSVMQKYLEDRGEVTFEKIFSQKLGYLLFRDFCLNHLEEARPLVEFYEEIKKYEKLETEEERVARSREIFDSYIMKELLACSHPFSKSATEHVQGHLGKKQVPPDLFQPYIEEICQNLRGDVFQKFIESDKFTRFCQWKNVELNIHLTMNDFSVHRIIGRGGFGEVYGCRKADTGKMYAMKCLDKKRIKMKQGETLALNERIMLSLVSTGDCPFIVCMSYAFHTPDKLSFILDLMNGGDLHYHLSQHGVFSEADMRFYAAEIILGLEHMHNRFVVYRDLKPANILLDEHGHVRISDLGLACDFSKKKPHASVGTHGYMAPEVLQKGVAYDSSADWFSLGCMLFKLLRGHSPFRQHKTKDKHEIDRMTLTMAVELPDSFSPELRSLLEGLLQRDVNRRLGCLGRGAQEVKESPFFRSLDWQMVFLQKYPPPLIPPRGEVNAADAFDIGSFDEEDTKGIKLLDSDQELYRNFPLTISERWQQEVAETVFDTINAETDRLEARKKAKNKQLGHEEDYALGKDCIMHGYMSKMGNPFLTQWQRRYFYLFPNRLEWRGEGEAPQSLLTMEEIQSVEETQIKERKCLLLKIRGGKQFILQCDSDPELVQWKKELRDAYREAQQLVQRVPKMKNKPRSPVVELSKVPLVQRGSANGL
NTR1 agonist = agonists of human neurotensin receptor NTR1. P30989. NTR1-U2OS beta-arrestin-GFP spot imaging, agonist mode. activation, % at 20 µM. hit rate 0.17% among 330,000. AID 493036;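 active means activation at or above 40% of the spot to cytoplasm intensity ratio, with at least 20 cells analyzed; inconclusive means wells under 20 cells, flagged as cytotoxic or low count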;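 further: 0% = DMSO without peptide and 100% = 100 nM NTR1 peptide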
GRK2 CP1 = confirmation of human GRK2 inhibitors displacing RNA aptamer; shares compounds with GRK2 inh; bead-bound GRK2, FAM-aptamer displacement, flow cytometry; aptamer displacement, % at 10 µM; hit rate 4% among 2,000; AID 504451;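 active means aptamer displacement above 40%, near three times the noise of non-fluorescent compounds, on plates passing quality checks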;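 further: negative values mostly reflect intrinsic compound fluorescence rather than true enhancement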
Aptamer quench SP = counter-screen for GRK2 aptamer inhibitors: fluorescent aptamer quenchers; fluorescence response (% of DMSO), % at 10 µM; Carboxyfluorescein RNA aptamer on beads, flow cytometry quenching; active compounds read low; shares compounds with GRK2 inh; 2,000 tested, under 10 active;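 active means compounds that quench the bead-bound fluorescent RNA probe, cutting fluorescence to under half of the solvent control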;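 further: counterscreen run without GRK2 so only probe quenching by compound is measured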
GRK2 confirm 2 = confirmation of human GRK2 inhibitors binding RNA aptamer site. shares compounds with GRK2 inh. bead-bound GRK2, FAM-aptamer displacement, flow cytometry. inhibition of aptamer binding, % at 10 µM. 360 tested, under 10 active. AID 504782;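 active means inhibition of aptamer binding above 40%, about triple the noise seen with nonglowing compounds, on plates passing quality control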;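 further: negative values mostly come from compounds that fluoresce themselves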
FAM quench CP2 = counter-screen for GRK2 binding hits: quenchers of fluorescent RNA aptamer; 360 tested, under 10 active; shares compounds with GRK2 inh; carboxyfluorescein RNA aptamer beads, flow cytometry quenching; active compounds read low; fluorescence response vs DMSO, % at 10 µM; AID 588494;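 active means response vs DMSO under 50%, meaning signal dropped by over half, treated as fluorescence quencher; inconclusive means no clear call, values can overlap the other calls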;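 further: labelled aptamer on streptavidin beads without GRK2 as a quench counter-screen; 100% = bead fluorescence of DMSO wells and lower means quenching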
* marks the source's active call; other numbers are inactive results; ? = inconclusive; / = not tested or not shown.

SMILES	Lipid droplet	Arr AP2 block	H9c2 TAG inh	B2AR ag	GRK2 inh	NTR1 agonist	GRK2 CP1	Aptamer quench SP	others
Cc1cccc(NC(=O)CCS(=O)(=O)c2ccccc2)n1	-9.6	3.1	/	-3.2	6.0	1.5	2.7	97.3
C#CCOCCOCCOCCNc1nc(N2CCOCC2)nc(N2CCN(C(=O)[C@H](CO)n3cc([C@@H](N)C(C)C)nn3)CC2)n1	/	8.2	11.8	-0.9	74.0*	0.8	/	/	GRK2 confirm 2=-19.3;FAM quench CP2=100.0
Cc1ccc(C(=O)Nc2cccc(C(F)(F)F)c2)cc1NC(=O)c1ccno1	-4.1	-6.8	19.9	-7.7	1.0	-4.0	3.3	103.2
C#CCOCCOCCOCCNc1nc(N2CCN(C(=O)CCCCCCCCCCNC(=O)Cn3cc(C[C@@H](C)O)nn3)CC2)nc(N2CCN(C(=O)CCCCCCCCCCNC(=O)[C@@H]([C@H](C)O)n3cc(C)nn3)CC2)n1	/	1.1	-32.5	20.6	1.0	5.8	/	/
CCOc1ccc(NC(=O)C2CCCN2S(=O)(=O)c2ccc3c(c2)C(C)(C)C(=O)N3C)cc1 (configuration not stated)	7.5	-1.9	-4.1	-3.5	48.0*	5.7	2.4	95.7
Cn1c(SCc2cccc(F)c2)nnc1-c1ccccn1	/	2.6	/	-17.2	58.0*	1.8	-1.7	100.3
COc1ccc(/C=C/C(=O)c2cccc(-n3cnnn3)c2)cc1O	7.2	5.7	/	6.0	98.0*	3.0	-0.5	100.2
CCCC(=O)Nc1nnc(SCC)s1	-2.4	7.2	/	-3.8	100.0*	1.5	/	/	GRK2 confirm 2=-16.3;FAM quench CP2=102.0
Cc1c(NC(=O)OC(C)C)sc(=S)n1C	4.8	-2.5	/	-7.3	34.0	-0.1	0.2	117.2
Cc1ccc(C(=O)CCC(=O)OC(C)C(=O)NC2CCCCC2C)cc1 (configuration not stated)	/	-2.1	0.4	2.4	2.0	-0.9	/	/
Cc1oc(-c2ccccc2)cc1C(=O)Nc1ccc2ccccc2c1	/	-4.2	1.0	-0.1	98.0*	8.6	-3.1	94.8
Cc1ccc(S(=O)(=O)Oc2cccc(N3C(=O)C4CC=CCC4C3=O)c2)cc1 (configuration not stated)	/	10.9	-20.5	-5.8	71.0*	-0.3	0.8	100.5
CCOC(=O)N/N=C1\CCS(=O)(=O)c2ccc(Cl)cc21	-2.0	-10.8	2.8	-10.2	4.0	0.8	/	/
Cc1csc(NC(=S)NC(=O)c2ccccc2)n1	10.4	-0.2	/	-7.3	0.0	-0.9	/	/
O=C(C[n+]1cnn(CC(=O)c2ccc(Cl)cc2Cl)c1)c1ccc([N+](=O)[O-])cc1	-1.8	8.1	/	7.5	59.0*	/	-22.9	97.0
COc1ccc(C(N)CCc2ccc(C)o2)cc1 (configuration not stated)	/	-1.7	-0.6	10.1	79.0*	-2.2	-36.9	111.2
CC(=O)c1c(C(C)=O)c(C)n(-c2ccc(C(=O)O)cc2)c1C	/	-3.9	/	3.4	0.0	0.6	/	/
COc1ccc(-c2nc3c4c(ncn3n2)-c2ccccc2CC42CCCC2)cc1	-8.6	3.9	/	8.9	6.0	-2.0	/	/
CSCC[C@H](NC(=O)c1cc([N+](=O)[O-])ccc1Cl)c1nc2ccccc2[nH]1	-25.8	-2.1	/	-7.2	4.0	1.5	/	/

Assay outcomes as filed in PubChem.
